KLF5 inhibitor = KLF5 expression inhibitors, primary screen, DLD-1 cells, luminescence; 290,000 compounds, 0.23% hits; inhibition, % at 5 µM; DLD-1 KLF5 promoter-luciferase reporter; AID 1700, 2009;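 active = inhibition above a per-plate limit of that plate's mean compound inhibition plus 3 SD, cut at about 60% in these data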;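 note: higher means less KLF5 promoter-driven luciferase light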
MT stabilize HCS = microtubule stabilizers in HeLa cells, primary screen, imaging, high-content imaging. AID 2205, 2009. % tubulin-high responders, % at 10 µM. HeLa tubulin immunostaining HCS, 24 h; share of cells brighter than vehicle mean+2SD. 200,000 compounds, 0.83% hits;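 active = plate Z-score above 3 for both tubulin-high and condensed-nucleus cell shares, with cell loss under 80%, at 10 µM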;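 note: anti alpha tubulin signal scored within the nucleus-defined area of each cell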
b-catenin transl = modulators of beta-catenin nuclear translocation, primary screen, imaging, HeLa cells, immunofluorescence, high-content; nuclear translocation activity, % at 5 µM; 190,000 compounds, 0.3% hits;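 active = nuclear translocation activity above 50% at 5 µM, with a well cell count of 50 or more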;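 note: per-cell ratio of nuclear to cytoplasmic median beta-catenin stain intensity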
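Assay system: human HeLa cells, native beta-catenin; doses: 5 µM primary, 0.02–20 µM confirmation; incubation: compound treatment 24 h, 37°C, 5% CO2; technique: fluorescence imaging of beta-catenin antibody stain plus DAPI; measure: % activation, nuclear-to-cytoplasmic median beta-catenin signal ratio per cell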
Ba/F3 V617F tox = reduced viability of JAK2V617F-dependent Ba/F3 cells, primary screen, JAK2V617F inhibitor project, cell-based, Ba/F3 EpoR-JAK2V617F, luminescence; ATP luminescence; inhibition, % at 5.6 µM; 220,000 compounds, 1.1% hits; AID 1446, 2008;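 active = inhibition above the campaign mean plus 3 SD over all tested compounds, cut at about 24% in these data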;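 note: cytokine-independent growth of Ba/F3 cells driven by EpoR plus mutant JAK2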
IEC-6 cytotox = cytotoxicity in IEC-6 intestinal epithelial cells, primary screen, cytotoxicity control for KLF5 inhibitor project, cell-based, luminescence | IEC-6 cytotoxicity, luminescence viability | inhibition, % at 5 µM | 290,000 compounds, 0.78% hits; in the data active = inhibition above about 22%
BaF3 tox = parental Ba/F3 cell viability inhibition, counter-screen for JAK2V617F inhibitor project, murine pro-B, CellTiter-Glo luminescence; CellTiter-Glo ATP luminescence; inhibition, % at 5.6 µM; 220,000 compounds, 1.1% hits; AID 1486, 2009;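 active = inhibition above a per-campaign cutoff, the mean inhibition of all tested compounds plus 3 SD, cut at about 27% in these data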
Hits are given with their value; . = inactive; / = no result given. A selection: hits, their analogues and other compounds. The true share with any hit is near 2.1%.

SMILES | KLF5 inhibitor | MT stabilize HCS | b-catenin transl | Ba/F3 V617F tox | IEC-6 cytotox | BaF3 tox
O=Cc1cc2ccccc2nc1SCc1ccc(Cl)cc1 | . | 28 | . | . | . | .
Cc1cc(N(C(=O)c2ccco2)C(C(=O)NC2CCCCC2)c2ccccc2)ccc1-n1cnnn1 (centres undefined) | . | . | . | . | . | 51.3
CC(c1ccon1)N(C)Cc1cn(Cc2ccccc2)nc1-c1ccc2c(c1)OCO2 (centres undefined) | . | . | . | . | . | .
COc1ccccc1NC(=O)CSc1nnc(C2CCCCC2)n1C | . | . | . | . | . | .
COc1cc(NS(=O)(=O)c2ccc(C)cc2C)cc(OC)c1OC | . | 22 | . | . | . | 32
COC(=O)c1c(NC(=O)Cc2ccccc2)sc2c1CCN(C(C)C)C2 | . | / | / | / | . | /
CCNc1ccc(Br)cc(C(=O)/C=C/c2c(Cl)cccc2Cl)c1=O | . | . | . | . | . | .
CNC(=S)N1N=C(c2ccc(C)cc2)CC1c1cc(OC)ccc1OC (centres undefined) | . | 12 | . | . | . | .
O=c1cnc2ccccc2n1Cc1ccc(Br)cc1 | . | / | / | / | . | /
CCOC(=O)c1cc(CC)sc1NC(=O)c1cc([N+](=O)[O-])ccc1N1CCOCC1 | . | . | 59.3 | . | . | .
COC(=O)c1[nH]c2c(c1C)C(=O)CC(c1cc(OC)ccc1OC)C2 (centres undefined) | . | 27 | . | . | . | .
O=C(NCCCCNC(=O)C(F)(F)F)C(F)(F)F | . | . | . | . | . | .
O=C(COC(=O)c1cc([N+](=O)[O-])ccc1N1CCOCC1)Nc1ccc(Cl)cc1 | . | / | / | / | . | /
O=C(Cn1nc(-c2cccc(Cl)c2)ccc1=O)Nc1ccc(C(=O)NC2CC2)cc1 | . | . | . | . | . | .
Cc1c(C(=O)Nc2ccc3c4c(cccc24)CC3)cccc1[N+](=O)[O-] | . | 22 | . | . | . | .
Cc1nc2nc(NC(=O)c3ccco3)nn2c(C)c1Cl | . | / | / | / | . | /
O=[N+]([O-])c1ccc(Sc2cccc[n+]2[O-])c2nonc12 | . | / | . | 99 | 100 | 105
Clc1ccc(-c2c[n+](Cc3cccc(Cl)c3)c3n2CCC3)cc1 | . | . | . | 77 | . | 64
C#CCOCCOCCOCCNc1nc(N2CCN(C(=O)[C@H]([C@@H](C)O)n3cc(CCCCN)nn3)CC2)nc(N2CCN(C(=O)[C@H](Cc3ccc(O)cc3)n3cc(CCO)nn3)CC2)n1 | . | . | / | . | . | 63
C=CCn1c(CNC(=O)c2ccccc2F)nnc1SCC(=O)N1CCOCC1 | . | / | / | / | . | /
O=C1SCC(c2ccccc2)=NN1Cc1ccccc1 | . | . | . | . | . | 32
O=c1c2ccccc2nc(/C=C/c2c[nH]c3ccccc23)n1-c1ccc([N+](=O)[O-])cc1 | . | . | . | . | . | .
Cc1ccc(S(=O)(=O)Cc2ccc(C(=O)N3CCN(c4ccc(F)cc4)CC3)o2)cc1 | . | 24 | / | . | . | .
CC(=O)N(Cc1ccc(F)cc1)C1=C(NCc2ccccc2)C(=O)c2ccccc2C1=O | . | . | . | . | . | 48
O=C1CSc2ccc(C(=O)Nc3cccc(S(=O)(=O)Nc4ccc(Br)cc4)c3)cc2N1 | . | . | . | . | . | 43.9
SMILES | KLF5 inhibitor | MT stabilize HCS | b-catenin transl | Ba/F3 V617F tox | IEC-6 cytotox | BaF3 tox
COc1cc(C2NC(=O)C(C#N)=C(Nc3cccc(C)c3)S2)ccc1O (centres undefined) | . | / | . | . | . | .
O=c1cc(CSc2nnc(-c3cccs3)n2Cc2ccccc2)nc2sc3ccccc3n12 | . | . | . | 43 | . | 55
Fc1ccc(Oc2nccc(-c3ccc(Cl)cc3)n2)cc1 | . | . | . | . | . | .
CO/N=C/C(=N\Nc1ccc(C)cc1)C(=O)c1ccc(OC)cc1 | . | 53.0 | / | . | . | .
O=C(C[N+]1(CC#Cc2ccccc2)CCCCC1)c1ccccc1 | . | . | . | 25 | . | 34
O=S(=O)(NCc1ccncc1)c1ccc(Br)s1 | . | . | / | 46.9 | . | 62.2
CC(Sc1nc2ccccc2c(=O)n1CCc1ccc(S(N)(=O)=O)cc1)C(=O)NC(N)=O (centres undefined) | . | / | / | / | . | /
O=C1c2[nH]nc(-c3ccccc3O)c2C(c2cccc(Cl)c2)N1Cc1ccco1 (centres undefined) | . | 17.0 | . | . | . | .

Screens as filed in PubChem BioAssay.
